This is a sample that favours compounds with a hit; in the whole collection about 4.3% have one here.
Rtt109 HAT inh: blocks Candida albicans Rtt109/Vps75 acetyltransferase activity; inhibition, % at 34.9 µM; hit rate 0.16% among 330,000; purified Rtt109/Vps75, ThioGlo CoA-SH fluorescence, 4 h;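 active = inhibition of at least 50% in every replicate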
Target sequence (Q5AAJ8 whole entry, looked up): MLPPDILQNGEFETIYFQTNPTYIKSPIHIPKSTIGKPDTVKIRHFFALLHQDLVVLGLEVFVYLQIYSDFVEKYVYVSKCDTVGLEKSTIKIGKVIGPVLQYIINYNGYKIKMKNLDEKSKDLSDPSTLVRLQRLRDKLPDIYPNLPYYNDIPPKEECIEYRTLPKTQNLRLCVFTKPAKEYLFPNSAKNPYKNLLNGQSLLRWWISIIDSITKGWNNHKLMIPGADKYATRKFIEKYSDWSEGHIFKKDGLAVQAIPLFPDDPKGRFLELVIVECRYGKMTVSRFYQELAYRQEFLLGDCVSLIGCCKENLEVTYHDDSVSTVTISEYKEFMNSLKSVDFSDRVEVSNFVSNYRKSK
ALR H2O2 inh: inhibitors of human sulfhydryl oxidase ALR; P55789; purified ALR, DTT oxidation, H2O2 HRP-luminol luminescence; inhibition, % (test concentration not listed); hit rate 3.8% among 290,000; AID 485317;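 active = mean replicate inhibition above about 79%, with every replicate also reaching it, limit read from the data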
Target sequence (P55789 whole entry, looked up): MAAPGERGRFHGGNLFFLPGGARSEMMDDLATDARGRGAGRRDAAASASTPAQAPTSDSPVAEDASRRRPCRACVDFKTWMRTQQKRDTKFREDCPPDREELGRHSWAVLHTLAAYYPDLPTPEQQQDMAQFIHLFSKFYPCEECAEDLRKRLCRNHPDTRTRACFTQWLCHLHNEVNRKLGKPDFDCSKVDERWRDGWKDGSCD
Dyrk1A ADPGlo: Dyrk1A (rat) kinase inhibition; Q63470; ADP-Glo luminescence, NFATc1 peptide; inhibition, % at 12.5 µM; hit rate 0.43% among 310,000; in the data active = inhibition above about 50%
CAL PDZ FP-1: inhibitors of human CAL PDZ peptide binding | purified CAL PDZ, TMR-peptide fluorescence polarization, 1 h | hit rate 0.92% among 300,000 | inhibition, % at 24.9 µM | Q9HD26;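 active = mean inhibition of at least 30% with at least half of replicates also reaching 30%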
CAL PDZ FP-2: human CAL PDZ-peptide interaction inhibition; inhibition, % at 20 µM; Q9HD26; AID 504414; purified CAL PDZ, TMR-peptide fluorescence polarization, 1 h; hit rate 0.02% among 330,000;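 active = highest replicate inhibition of at least 40%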
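Control set: unlabelled peptide and DMSO controls / Material: purified CerCALP PDZ construct / Timing: 1 h incubation at room temperature before polarization reading / Doses: 20 µM, one dose / Detection: fluorescence polarization (mP)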
Large screens that a line does not name were inactive.

O=C(Nc1ccc(Cl)cc1F)c1ccc2c(c1)C(=O)N(Cc1ccncc1)C2=O	none (no result: Rtt109 HAT inh, Dyrk1A ADPGlo, CAL PDZ FP-1, CAL PDZ FP-2)
Cc1ccccc1N=C1SCCN1C(=O)CN1C(=O)NC2(CCCC2)C1=O	none
COc1cccc(CNC(=O)C(C)n2ccc3cc(S(=O)(=O)N4CCCCCC4)ccc32)c1 (centres undefined)	none
COc1ccc2cc(S(=O)(=O)n3cnc(C)c3)ccc2c1	ALR H2O2 inh 98
Cc1c(OCC(=O)N[C@@H](Cc2ccccc2)C(=O)O)ccc2c1oc(=O)c1ccccc12	none
c1ccc(-c2nc3ccccn3c2NC2CCCC2)nc1	ALR H2O2 inh inconclusive
COc1ccc2cc(S(=O)(=O)N3CCCC3)ccc2c1	CAL PDZ FP-1 81
C=CCN(CC=C)C(=S)Nc1ccc(OC)c(OC)c1	none (no result: ALR H2O2 inh, CAL PDZ FP-1)
Cc1ccc(Nc2nc(CSc3nnc(-c4cccs4)o3)cs2)cc1	none
CCC(Sc1nc(C)cc(=O)[nH]1)C(=O)Nc1nc2c(s1)CCCC2 (centres undefined)	none (no result: CAL PDZ FP-1)
O=C(COC(=O)c1cccnc1Cl)NCc1ccco1	none (no result: ALR H2O2 inh)
CCCCC(O)(CCCC)C(=O)NN(C(=O)OC)c1ccc(C)cc1	none (no result: CAL PDZ FP-1)
NC1=NC[C@H](Cc2ccccc2)N1CC1CCCCC1	none
Cc1ccccc1OCC(=O)Nc1nnc(-c2ccncc2)s1	ALR H2O2 inh 86.7
O=C(Nc1ccc(Nc2ccccc2)cc1)c1cc([N+](=O)[O-])ccc1Cl	CAL PDZ FP-1 46
O=C1C(Cl)=C(NCCCO)C(=O)c2ccccc21	none (no result: CAL PDZ FP-1)
Cc1cccc(-c2nc(CS(=O)CC(=O)N3CCN(C)CC3)c(C)o2)c1 (centres undefined)	ALR H2O2 inh 98.7
Cc1cc(C)nc(NS(=O)(=O)c2ccc(NC(=O)c3snnc3C)cc2)n1	none
Cc1noc(NS(=O)(=O)c2ccc(NC(=O)/C=C/c3ccc(Br)cc3)cc2)c1C	ALR H2O2 inh 91
COc1cc(/C=N/N=C2/C(=O)Nc3ccccc32)cc(OC)c1O	ALR H2O2 inh 95.4
COc1cc(Cl)c(C)cc1NC(=O)CSc1sc2c(O)cc(=O)[nH]c2c1C#N	ALR H2O2 inh inconclusive
CCN(C(=O)CN1CCN(c2ccccc2O)CC1)c1c(N)n(Cc2ccccc2)c(=O)[nH]c1=O	ALR H2O2 inh 98
COc1ccc(CCNC(=O)COc2nncc3ccccc23)cc1	none
CCc1nnc(NC(=O)CCN2C(=O)/C(=C/c3cc(OC)c(OC)c(OC)c3)SC2=S)s1	none
Cc1ccc(C(=O)Nc2cccc(C(=O)N3CCOCC3)c2)cc1Cl	CAL PDZ FP-1 63
N#Cc1ccc(OCc2noc(-c3ccsc3)n2)cc1	none (no result: Dyrk1A ADPGlo)
Oc1ccc(N2CCN(c3nnnn3-c3ccccc3)CC2)cc1	ALR H2O2 inh 99
CC(=O)Nc1ccc(NC(=O)CSC2=NCCS2)cc1	none (no result: ALR H2O2 inh)
N#CC1=C(N)N=C(SCc2ccccc2)C(C(N)=O)C12CCCCC2 (centres undefined)	none (no result: CAL PDZ FP-2)
N#Cc1ccccc1NC(=S)NC(=O)c1cccs1	ALR H2O2 inh 98
CC(Sc1ccc2c(c1)OCCO2)C(=O)Nc1ccc(N2CCOCC2)cc1 (centres undefined)	ALR H2O2 inh 99.0
CC1=NN(c2ccccc2)C(=O)C1/C=C1\NC(=S)NC1=O (centres undefined)	ALR H2O2 inh 89
Nc1cnc(Nc2ccc(Br)cc2)nc1N	ALR H2O2 inh 96
O=C(Nc1cc(Cl)ccc1N1CCOCC1)c1cccnc1Cl	CAL PDZ FP-1 64.3 (no result: Dyrk1A ADPGlo)
O=C(CCCN1C(=O)/C(=C\c2ccccc2)SC1=S)Nc1ccc(O)cc1C(=O)O	Rtt109 HAT inh inconclusive, CAL PDZ FP-1 77
CCn1c(=O)c2c3c(sc2n2c(=S)[nH]nc12)CCC3	ALR H2O2 inh 86.8
NC(=O)Nc1ccc(Nc2ccccc2)cc1	ALR H2O2 inh 99 (no result: Dyrk1A ADPGlo)
C/C(=N\NC(=O)c1ccc([N+](=O)[O-])cc1Cl)c1ccccc1	none
C=CCNC(=O)/C(=C\c1ccco1)NC(=O)c1ccco1	CAL PDZ FP-1 64.8 (no result: ALR H2O2 inh)
O=C(CSC1=NCCS1)Nc1ccc2ccccc2c1	ALR H2O2 inh 99
Cc1cc(=O)nc2c3ccccc3n(C(C)C(=O)Nc3c(F)c(F)c(F)c(F)c3F)n12 (centres undefined)	CAL PDZ FP-1 82
Cc1noc(C)c1CSCC(=O)Nc1ccc(S(C)(=O)=O)cc1	none (no result: CAL PDZ FP-1)
O=C(Cc1ccc([N+](=O)[O-])cc1)NCc1ccccn1	CAL PDZ FP-1 75.8
COc1ccccc1-n1cc(-c2ccc([N+](=O)[O-])cc2)[nH]c1=S	CAL PDZ FP-1 63 (no result: Dyrk1A ADPGlo)
CC(=O)c1ccc(OCC(C)Oc2ccc(C#N)cc2)cc1 (centres undefined)	none (no result: ALR H2O2 inh)
Cc1ccc2nsnc2c1S(=O)(=O)N1CCOCC1	ALR H2O2 inh 98.5
CN(C)Cc1ccccc1Sc1ccc(Br)cc1	none
CC(C)c1ccc(NC2CCCN(C(=O)CCCn3cncn3)C2)cc1 (centres undefined)	ALR H2O2 inh 96
CC(C)(C)C(=O)Nc1ccccc1C(=O)Nc1ccncc1	none
COCCNC(=O)NC12CC3(C)CC(C)(CC(C)(C3)C1)C2	none (no result: Rtt109 HAT inh)
CC(=O)c1ccc(S(=O)(=O)NCCCC(=O)N(C)Cc2ccc3c(c2)OCO3)cc1	none (no result: CAL PDZ FP-1)
Cc1cc(=O)oc2c(CN3CCN(CCO)CC3)c(O)ccc12	none
Cc1[nH]c2ccccc2c1N=Nc1ccc(F)cc1	ALR H2O2 inh 98 (no result: Dyrk1A ADPGlo)
CC1Cc2ccccc2N1Cc1cc(=O)c(OCC(=O)NCCc2ccccc2)co1 (centres undefined)	none (no result: ALR H2O2 inh)
Cc1sc(NC(=O)CSc2nnc(C)c(=O)[nH]2)c(C#N)c1C	ALR H2O2 inh 98
CC(NC(=O)c1cccs1)C(S)c1ccccc1 (centres undefined)	none
O=C(O)C1CC=CCC1C(=O)Nc1ccccc1 (centres undefined)	none (no result: ALR H2O2 inh)
CCOc1cc(/C=N\n2nnnc2N)ccc1O	ALR H2O2 inh 98.9
CC1CCCN(C(=O)CN(C)S(=O)(=O)c2ccc3c(c2)c(=O)n(C)c(=O)n3C)C1 (centres undefined)	none (no result: CAL PDZ FP-1)
CCOn1c(=O)c(C)[n+]([O-])c2ccccc21	none (no result: CAL PDZ FP-2)
CCCn1c(SCC(=O)Nc2cccc(F)c2)nc(O)cc1=O	ALR H2O2 inh 99
O=C(CCN1C(=O)/C(=C\c2ccccc2Cl)SC1=S)Nc1cccnc1	CAL PDZ FP-1 66
CSc1nc(NCCOCCO)c2sc3nc(-c4ccco4)c4c(c3c2n1)CCC4	ALR H2O2 inh 96.5, CAL PDZ FP-1 65.9
CC(C)(C)c1nc(-c2ccccc2)nc2c1OCCC2	none
N#Cc1c(NC(=O)CSc2ncn[nH]2)sc2c1CCCC2	none (no result: ALR H2O2 inh)
C=CCNCCOCCOc1ccc(C)cc1Br	CAL PDZ FP-1 31.9
O=C(CSc1nc2ccccc2[nH]1)Nc1nc(-c2ccc(Br)cc2)cs1	ALR H2O2 inh 97.8
CC(C)(C)n1cn[nH]c1=S	none
O=C(O)c1cc(O)c2c(c1)[C@H]([C@H]1c3cc(C(=O)O)cc(O)c3C(=O)c3c(O[C@@H]4O[C@H](CO)[C@@H](O)[C@H](O)[C@H]4O)cccc31)c1cccc(OC3O[C@H](CO)[C@@H](O)[C@H](O)[C@H]3O)c1C2=O (some centres undefined)	none

Assay outcomes as filed in PubChem BioAssay.
